This is a sample that favours compounds with a hit; in the whole collection about 1.6% have one here.
Cardio protect: cardioprotection against H2O2-induced cell death, primary screen, uHTS, H9c2 cells, ATPLite luminescence; 360,000 tested, 0.63% active; H9c2 cardiomyocytes, H2O2 injury protection, 2 h; protection from H2O2 cell death, % at 20 µM;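 active = compounds giving at least 50% protection of heart cells from peroxide-induced death in the single-dose screen, raw or plate-pattern-corrected value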;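 also: 0% = DMSO wells with peroxide and 100% = DMSO wells without peroxide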
ARFGAP1 inh: inhibitors of rat ARFGAP1 GAP activity, primary screen, biochemical, fluorescence polarization, GDP tracer; 360,000 tested, 0.26% active; ADP-ribosylation factor GTPase-activating protein 1 (Rattus norvegicus), Q62848; Arfgap1-stimulated ARF1 GTP hydrolysis, GDP FP detection; AID 651572, 2012; inhibition, % at 16.5 µM;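 active = inhibition above a per-plate limit, mean inhibition of low control wells plus 3 SD, cut at about 25% in these data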;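 also: 0% = DMSO wells with enzyme and 100% = wells lacking Arfgap1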
Target sequence (Q62848 1-136 limits assumed): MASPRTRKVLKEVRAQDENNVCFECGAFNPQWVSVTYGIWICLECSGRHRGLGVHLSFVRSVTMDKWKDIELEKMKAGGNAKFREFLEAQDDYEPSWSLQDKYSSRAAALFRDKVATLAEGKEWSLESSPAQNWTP
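Material: truncated rat Arfgap1 GAP domain; Incubation: compound-enzyme preincubation 20 min, reaction 120 min, detection 60 min, 25 °C; Read-out: percent inhibition of Arfgap1-stimulated GTP hydrolysis; Technique: FP, GDP Alexa 633 tracer displaced from anti-GDP antibody, 620/688 nm; Controls: No-Arfgap1 wells (100%) versus DMSO full-reaction wells (0%); Replication: single well per compound.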
Neddyl block: inhibitors of cullin neddylation, primary screen, biochemical, TR-FRET, uHTS, NAE and Ubc12; NEDD8-conjugating enzyme Ubc12 (Homo sapiens) + NEDD8-activating enzyme E1 regulatory …; 360,000 tested, 0.58% active; AID 651699, 2012; inhibition, % at 25 µM; in the data active = inhibition above about 36%
ASAP1 inh: inhibitors of human ASAP1 ArfGAP activity, primary screen, biochemical, fluorescence polarization | Arf-GAP with SH3 domain, ANK repeat and PH domain-containing protein 1 (Homo sapiens), … | ASAP1-stimulated ARF1 GTP hydrolysis, GDP FP detection | inhibition, % at 16.5 µM | 360,000 tested, 0.19% active | AID 624377, 2012; in the data active = inhibition above about 25%;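 also: 0% = vehicle with enzyme and substrate and 100% = no enzyme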
ASAP1 GAP conf: ASAP1 GAP activity inhibitors, confirmation, biochemical, fluorescence polarization, human, triplicate; shares compounds with ASAP1 inh; ASAP1-stimulated Arf1 GTPase, GDP fluorescence polarization; inhibition, % at 16.5 µM; 620 tested, 37% active; AID 624431, 2012;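 active = mean inhibition over triplicates exceeds the hit threshold derived for the earlier primary screening run, cut at about 25% in these data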
The depositor's hits bear a star; · = no result shown.

SMILES	Cardio protect	ARFGAP1 inh	Neddyl block	ASAP1 inh	ASAP1 GAP conf
COC1=CC(=O)OC(c2cccc(C#N)c2)C1 (stereo not drawn)	·	3	-6	3	·
COc1cccc(C(C(=O)NC2CCCCC2)N(Cc2ccco2)C(=O)c2ccccn2)c1 (stereo not drawn)	6	2	3	8	·
C/C(=N/NS(=O)(=O)c1ccc(C)cc1)c1ccc(NC(=O)C(F)(F)F)cc1	-4	2	1	25*	8
O=C(N/N=C/c1ccc([N+](=O)[O-])cc1)c1ccc(COc2ccccc2-c2ccccc2)cc1	10	1	-1	31*	81*
C#CCN(Cc1cccc(F)c1)C(=O)c1nnc2c3ccccc3n(S(=O)(=O)c3ccc(C)cc3)c2n1	·	-8	·	13	·
CCC(c1nnnn1-c1ccc2c(c1)OCCO2)N1CCN(C(=O)C2CCCO2)CC1 (stereo not drawn)	·	0	2	-8	·
Cc1nn(-c2ccc([N+](=O)[O-])cc2)c2c1C(c1ccc(OC(F)F)cc1)N1C(=N2)C(=O)Nc2ccccc21 (stereo not drawn)	45	-2	5	-21	·
Cc1ccc(C2CC(c3cccs3)=NN2C(=O)CSC2=NCCS2)cc1 (stereo not drawn)	7	-8	·	-4	·
Cc1ccc(C(=O)Nc2cccc(S(=O)(=O)N3CCCC3)c2)o1	4	1	-25	0	·
Cc1ccc(N(C)S(=O)(=O)c2ccc3[nH]cc(C(=O)NCCCN4CCOCC4)c(=O)c3c2)cc1C	-3	-5	8	30*	5
COc1ccc(C=NNC(=S)NN=Cc2ccc(OC)c(OC)c2)cc1OC	-4	44*	-3	34*	59*
COC(=O)[C@]12C[C@H](CC(=O)N3CCOCC3)C(=O)N(Cc3ccccc3)C1=C[C@H](C(C)C)O[C@@H]2C1CC1	·	8	·	-7	·
Cc1c(C(=O)NCc2ccc(Cl)c(Cl)c2)sc(=O)n1Cc1cccc(F)c1	-3	2	1	25*	14
CCc1cccc(-n2c(C)cc(O)cc2=O)c1	·	-4	·	6	·
Cc1cc(/C=N/NC(=O)Cn2c3ccccc3c(=O)c3ccccc32)c(C)n1-c1ccccc1	-11	20	·	25*	7
COC(=O)[C@]12C[C@H](CC(=O)NCCc3ccccc3OC)C(=O)N(Cc3ccccc3)C1=C[C@H](C1CCCC1)O[C@@H]2C	·	1	·	5	·
NC(=O)COC(=O)CC(NC(N)=O)c1ccc(Cl)cc1 (stereo not drawn)	4	1	-2	26*	0
Cc1ccc(NC(=O)C(OC(=O)c2ccc(NC(N)=O)cc2)c2ccccc2)cc1Cl (stereo not drawn)	15	11	10	28*	19
COc1ccc(OC)c(C(C(=O)NC2CCCCC2)N(Cc2ccco2)C(=O)c2ccccn2)c1 (stereo not drawn)	1	2	4	26*	-1
O=C(O)c1ccc(N/N=C/c2cc3c(cc2[N+](=O)[O-])OCO3)cc1	3	12	-62	12	·
Cc1nn(-c2ccccc2)c(N2CCCC2)c1/C=N/NC(=S)Nc1ccc(F)cc1	2	1	0	27*	8
CC(NC(=O)OCc1ccccc1)c1ccccc1 (stereo not drawn)	1	-6	-1	-6	·
CCc1c(Cc2ccccc2)ncn1CCc1ccccc1OC	·	-8	·	7	·
O=C(N/N=C/c1c(O)ccc2ccccc12)c1cccc(C(F)(F)F)c1	16	8	25	27*	24
O=C1[C@@H]2CSCN2C(=O)CN1Cc1ccccc1F	-3	-6	2	-3	·
COc1ccc(-n2c(SCC(=O)Nc3ccc(NC(C)=O)cc3)nc3ccccc3c2=O)cc1	-2	10	4	27*	4
COc1ccc(/C=N/Nc2cc(C)nc3ccccc23)cc1	-19	19	·	11	·
CCCCNc1cccc2c1S(=O)(=O)N[C@H](Cc1ccccc1)CO2	·	4	·	5	·
Cc1cc(N=Cc2c(O)n(-c3ccc4c(c3)OCO4)c(=O)c3ccccc23)ccn1	16	-8	5	39*	50*
COC1=CC(=O)c2nc(Cl)ccc2C1=O	-16	9	-24	38*	17

Assay outcomes from PubChem BioAssay.
